# Measurements as given in ChEMBL document CHEMBL5058577, “EUbOPEN Chemogenomics Library 2 (Multiplex)” (2022).
# Tested on: HEK-293T
# Test: Multiplex assay against HEK293T
# Assay type: toxicity, cell-based
# Details: human
# Summary of the method: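 Per cents of healthy-nucleus cells form the tubulin, mitochondrial-mass and membrane-permeability phenotype values. Live cells were stained at seeding with Hoechst33342, BioTracker Green Microtubule Cytoskeleton Dye, MitoTracker Red and Annexin V Alexa Fluor 680. After compound addition they were imaged on a CQ1 microscope at 37°C and 5% CO2, and CellPathfinder machine-learning gating split them into Hoechst high-intensity objects or normal cells, normal cells into healthy, pyknosed or fragmented nuclei, and pyknosed cells into mitotic or apoptotic.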
# [1] = 12 h, 1 µM, compound concentration 1 uM, replicate 1
# [2] = 12 h, 1 µM, compound concentration 1 uM, replicate 2
# [3] = 12 h, 10 µM, compound concentration 10 uM, replicate 1
# [4] = 12 h, 10 µM, compound concentration 10 uM, replicate 2
# [5] = 24 h, 1 µM, compound concentration 1 uM, replicate 1
# [6] = 24 h, 1 µM, compound concentration 1 uM, replicate 2
# [7] = 24 h, 10 µM, compound concentration 10 uM, replicate 1
# [8] = 24 h, 10 µM, compound concentration 10 uM, replicate 2
# [9] = 48 h, 1 µM, compound concentration 1 uM, replicate 1
# [10] = 48 h, 1 µM, compound concentration 1 uM, replicate 2
# [11] = 48 h, 10 µM, compound concentration 10 uM, replicate 1
# [12] = 48 h, 10 µM, compound concentration 10 uM, replicate 2
compound,measurement,setting,value
O=C(O)Cc1ccccc1Nc1c(Cl)cccc1Cl [DICLOFENAC],Population Apoptotic (%),[1],36%
same,Population Fragmented Nuclei (%),[1],7%
same,Population Healthy Nuclei (%),[1],77%
same,Population Hoechst High Intensity Objects (%),[1],5%
same,Population Membrane Permeable-Phenotype (%),[1],0%
same,Population Mitochondria Different-Phenotype (%),[1],53%
same,Population Mitotic Cells (%),[1],63%
same,Population Normal (%),[1],94%
same,Population Pyknosed Nuclei (%),[1],14%
same,Population Tubulin-Different-Phenotype (%),[1],32%
same,Total Cell Count,[1],376
same,Population Apoptotic (%),[2],52%
same,Population Healthy Nuclei (%),[2],79%
same,Population Hoechst High Intensity Objects (%),[2],10%
same,Population Mitochondria Different-Phenotype (%),[2],61%
same,Population Mitotic Cells (%),[2],47%
same,Population Normal (%),[2],89%
same,Population Pyknosed Nuclei (%),[2],13%
same,Population Tubulin-Different-Phenotype (%),[2],23%
same,Total Cell Count,[2],324
same,Population Apoptotic (%),[3],30%
same,Population Fragmented Nuclei (%),[3],7%
same,Population Healthy Nuclei (%),[3],77%
same,Population Hoechst High Intensity Objects (%),[3],6%
same,Population Membrane Permeable-Phenotype (%),[3],0%
same,Population Mitochondria Different-Phenotype (%),[3],45%
same,Population Mitotic Cells (%),[3],69%
same,Population Normal (%),[3],93%
same,Population Pyknosed Nuclei (%),[3],14%
same,Population Tubulin-Different-Phenotype (%),[3],35%
same,Total Cell Count,[3],480
same,Population Apoptotic (%),[4],57%
same,Population Healthy Nuclei (%),[4],75%
same,Population Hoechst High Intensity Objects (%),[4],14%
same,Population Mitochondria Different-Phenotype (%),[4],68%
same,Population Mitotic Cells (%),[4],42%
same,Population Normal (%),[4],85%
same,Population Pyknosed Nuclei (%),[4],17%
same,Total Cell Count,[4],370
same,Population Apoptotic (%),[5],30%
same,Population Fragmented Nuclei (%),[5],7%
same,Population Healthy Nuclei (%),[5],76%
same,Population Hoechst High Intensity Objects (%),[5],3%
same,Population Membrane Permeable-Phenotype (%),[5],0%
same,Population Mitochondria Different-Phenotype (%),[5],44%
same,Population Mitotic Cells (%),[5],69%
same,Population Normal (%),[5],96%
same,Population Pyknosed Nuclei (%),[5],15%
same,Population Tubulin-Different-Phenotype (%),[5],24%
same,Total Cell Count,[5],456
same,Population Apoptotic (%),[6],45%
same,Population Fragmented Nuclei (%),[6],6%
same,Population Healthy Nuclei (%),[6],78%
same,Population Hoechst High Intensity Objects (%),[6],10%
same,Population Mitochondria Different-Phenotype (%),[6],37%
same,Population Mitotic Cells (%),[6],54%
same,Population Normal (%),[6],89%
same,Population Pyknosed Nuclei (%),[6],14%
same,Population Tubulin-Different-Phenotype (%),[6],9%
same,Total Cell Count,[6],418
same,Population Apoptotic (%),[7],25%
same,Population Fragmented Nuclei (%),[7],10%
same,Population Healthy Nuclei (%),[7],77%
same,Population Hoechst High Intensity Objects (%),[7],4%
same,Population Membrane Permeable-Phenotype (%),[7],0%
same,Population Mitochondria Different-Phenotype (%),[7],29%
same,Population Mitotic Cells (%),[7],74%
same,Population Normal (%),[7],95%
same,Population Pyknosed Nuclei (%),[7],12%
same,Population Tubulin-Different-Phenotype (%),[7],29%
same,Total Cell Count,[7],650
same,Population Apoptotic (%),[8],49%
same,Population Healthy Nuclei (%),[8],75%
same,Population Hoechst High Intensity Objects (%),[8],9%
same,Population Mitochondria Different-Phenotype (%),[8],50%
same,Population Mitotic Cells (%),[8],50%
same,Population Normal (%),[8],90%
same,Population Pyknosed Nuclei (%),[8],14%
same,Population Tubulin-Different-Phenotype (%),[8],26%
same,Total Cell Count,[8],462
same,Population Apoptotic (%),[9],23%
same,Population Fragmented Nuclei (%),[9],11%
same,Population Healthy Nuclei (%),[9],82%
same,Population Hoechst High Intensity Objects (%),[9],2%
same,Population Membrane Permeable-Phenotype (%),[9],1%
same,Population Mitochondria Different-Phenotype (%),[9],22%
same,Population Mitotic Cells (%),[9],76%
same,Population Normal (%),[9],97%
same,Population Pyknosed Nuclei (%),[9],6%
same,Population Tubulin-Different-Phenotype (%),[9],15%
same,Total Cell Count,[9],730
same,Population Apoptotic (%),[10],33%
same,Population Fragmented Nuclei (%),[10],15%
same,Population Healthy Nuclei (%),[10],79%
same,Population Mitochondria Different-Phenotype (%),[10],16%
same,Population Mitotic Cells (%),[10],66%
same,Population Pyknosed Nuclei (%),[10],4%
same,Population Tubulin-Different-Phenotype (%),[10],10%
same,Total Cell Count,[10],697
same,Population Apoptotic (%),[11],36%
same,Population Fragmented Nuclei (%),[11],12%
same,Population Healthy Nuclei (%),[11],80%
same,Population Hoechst High Intensity Objects (%),[11],3%
same,Population Membrane Permeable-Phenotype (%),[11],1%
same,Population Mitochondria Different-Phenotype (%),[11],17%
same,Population Mitotic Cells (%),[11],63%
same,Population Normal (%),[11],96%
same,Population Pyknosed Nuclei (%),[11],7%
same,Population Tubulin-Different-Phenotype (%),[11],18%
same,Total Cell Count,[11],883
same,Population Fragmented Nuclei (%),[12],16%
same,Population Healthy Nuclei (%),[12],75%
same,Population Hoechst High Intensity Objects (%),[12],4%
same,Population Membrane Permeable-Phenotype (%),[12],0%
same,Population Mitochondria Different-Phenotype (%),[12],36%
same,Population Normal (%),[12],95%
same,Population Tubulin-Different-Phenotype (%),[12],17%
same,Total Cell Count,[12],649
CNC[C@H](O)c1ccc(O)c(O)c1 [EPINEPHRINE],Population Apoptotic (%),[1],20%
same,Population Fragmented Nuclei (%),[1],6%
same,Population Healthy Nuclei (%),[1],81%
same,Population Hoechst High Intensity Objects (%),[1],7%
same,Population Membrane Permeable-Phenotype (%),[1],0%
same,Population Mitochondria Different-Phenotype (%),[1],31%
same,Population Mitotic Cells (%),[1],80%
same,Population Normal (%),[1],92%
same,Population Pyknosed Nuclei (%),[1],11%
same,Population Tubulin-Different-Phenotype (%),[1],26%
same,Population Apoptotic (%),[2],56%
same,Population Hoechst High Intensity Objects (%),[2],6%
same,Population Mitochondria Different-Phenotype (%),[2],65%
same,Population Mitotic Cells (%),[2],43%
same,Population Normal (%),[2],93%
same,Population Tubulin-Different-Phenotype (%),[2],27%
same,Population Apoptotic (%),[3],55%
same,Population Fragmented Nuclei (%),[3],12%
same,Population Healthy Nuclei (%),[3],75%
same,Population Hoechst High Intensity Objects (%),[3],9%
same,Population Membrane Permeable-Phenotype (%),[3],1%
same,Population Mitochondria Different-Phenotype (%),[3],65%
same,Population Mitotic Cells (%),[3],44%
same,Population Normal (%),[3],90%
same,Population Pyknosed Nuclei (%),[3],11%
same,Population Tubulin-Different-Phenotype (%),[3],39%
same,Population Apoptotic (%),[4],56%
same,Population Fragmented Nuclei (%),[4],11%
same,Population Healthy Nuclei (%),[4],61%
same,Population Hoechst High Intensity Objects (%),[4],40%
same,Population Membrane Permeable-Phenotype (%),[4],0%
same,Population Mitochondria Different-Phenotype (%),[4],62%
same,Population Mitotic Cells (%),[4],43%
same,Population Normal (%),[4],59%
same,Population Pyknosed Nuclei (%),[4],26%
same,Population Tubulin-Different-Phenotype (%),[4],25%
same,Population Apoptotic (%),[5],19%
same,Population Fragmented Nuclei (%),[5],9%
same,Population Healthy Nuclei (%),[5],80%
same,Population Hoechst High Intensity Objects (%),[5],5%
same,Population Membrane Permeable-Phenotype (%),[5],0%
same,Population Mitochondria Different-Phenotype (%),[5],25%
same,Population Mitotic Cells (%),[5],80%
same,Population Normal (%),[5],94%
same,Population Pyknosed Nuclei (%),[5],9%
same,Population Tubulin-Different-Phenotype (%),[5],21%
same,Population Apoptotic (%),[6],36%
same,Population Hoechst High Intensity Objects (%),[6],7%
same,Population Membrane Permeable-Phenotype (%),[6],1%
same,Population Mitochondria Different-Phenotype (%),[6],41%
same,Population Mitotic Cells (%),[6],63%
same,Population Normal (%),[6],92%
same,Population Pyknosed Nuclei (%),[6],10%
same,Population Tubulin-Different-Phenotype (%),[6],18%
same,Population Apoptotic (%),[7],50%
same,Population Fragmented Nuclei (%),[7],13%
same,Population Healthy Nuclei (%),[7],75%
same,Population Hoechst High Intensity Objects (%),[7],8%
same,Population Membrane Permeable-Phenotype (%),[7],0%
same,Population Mitochondria Different-Phenotype (%),[7],50%
same,Population Mitotic Cells (%),[7],50%
same,Population Normal (%),[7],91%
same,Population Pyknosed Nuclei (%),[7],11%
same,Population Tubulin-Different-Phenotype (%),[7],36%
same,Population Apoptotic (%),[8],80%
same,Population Fragmented Nuclei (%),[8],11%
same,Population Healthy Nuclei (%),[8],71%
same,Population Hoechst High Intensity Objects (%),[8],39%
same,Population Mitochondria Different-Phenotype (%),[8],43%
same,Population Mitotic Cells (%),[8],19%
same,Population Normal (%),[8],60%
same,Population Pyknosed Nuclei (%),[8],17%
same,Population Tubulin-Different-Phenotype (%),[8],25%
same,Population Apoptotic (%),[9],16%
same,Population Fragmented Nuclei (%),[9],11%
same,Population Healthy Nuclei (%),[9],81%
same,Population Hoechst High Intensity Objects (%),[9],3%
same,Population Membrane Permeable-Phenotype (%),[9],1%
same,Population Mitochondria Different-Phenotype (%),[9],13%
same,Population Mitotic Cells (%),[9],83%
same,Population Normal (%),[9],96%
same,Population Pyknosed Nuclei (%),[9],7%
same,Population Tubulin-Different-Phenotype (%),[9],9%
same,Population Apoptotic (%),[10],35%
same,Population Fragmented Nuclei (%),[10],12%
same,Population Healthy Nuclei (%),[10],78%
same,Population Mitochondria Different-Phenotype (%),[10],24%
same,Population Mitotic Cells (%),[10],64%
same,Population Pyknosed Nuclei (%),[10],8%
same,Population Tubulin-Different-Phenotype (%),[10],15%
same,Population Apoptotic (%),[11],33%
same,Population Fragmented Nuclei (%),[11],21%
same,Population Healthy Nuclei (%),[11],72%
same,Population Hoechst High Intensity Objects (%),[11],3%
same,Population Membrane Permeable-Phenotype (%),[11],0%
same,Population Mitochondria Different-Phenotype (%),[11],25%
same,Population Mitotic Cells (%),[11],66%
same,Population Normal (%),[11],96%
same,Population Pyknosed Nuclei (%),[11],5%
same,Population Tubulin-Different-Phenotype (%),[11],11%
same,Population Apoptotic (%),[12],69%
same,Population Fragmented Nuclei (%),[12],17%
same,Population Healthy Nuclei (%),[12],67%
same,Population Hoechst High Intensity Objects (%),[12],21%
same,Population Mitochondria Different-Phenotype (%),[12],34%
same,Population Mitotic Cells (%),[12],30%
same,Population Normal (%),[12],78%
same,Population Pyknosed Nuclei (%),[12],14%
same,Population Tubulin-Different-Phenotype (%),[12],13%
